Columns and labels:
[1] = Inhibition of P-gp in human MCF7/ADR cells assessed as reversal of multidrug resistance at 10 uM by measuring EC50 for adriamycin-induced cytotoxicity after 48 hrs by SRB colorimetric assay; details: nci/adr-res
[2] = Cytotoxicity against human MCF7/ADR cells assessed as reduction in cell viability after 48 hrs by SRB colorimetric assay; type: functional, cell-based; details: NCI/ADR-RES
Method in brief: (§1)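 MCF-7 from ATCC and its stepwise ADR-selected resistant subline, grown in RPMI-1640 with 10% FBS and penicillin/streptomycin at 37 °C, 5% CO2. 1 × 10^4 cells/well exposed to graded compound concentrations for 48 h. Cells fixed with 10% TCA, stained with 0.4% SRB in 1% acetic acid, dye extracted with 10 mM Tris base, OD read at 490 nm. Taxol positive control.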

[3] = target: ATP-dependent translocase ABCB1 (Homo sapiens, UniProt P08183); assay: Inhibition of P-gp in human MCF7/ADR cells assessed as reversal of multidrug resistance by measuring relative enhancement intensity for adriamycin-induced cytotoxicity at 10 uM after 48 hrs by SRB colorimetric assay; type: cell-based; set-up: scale not given: the % may be the effect or the level left; details: nci/adr-res
[4] = tested on: NCI/ADR-RES; assay: Inhibition of P-gp in human MCF7/ADR cells assessed as reversal of multidrug resistance at 10 uM by measuring ratio of EC50(adriamycin)/EC50(adriamycin + compound) after 48 hrs by SRB colorimetric assay; type: cell-based
[5] = tested on: MCF7; assay: Cytotoxicity against human MCF7 cells assessed as reduction in cell viability after 48 hrs by SRB colorimetric assay; type: functional, cell-based; details: MCF7, 48 h
Method in brief: as §1

Chain of ATP-dependent translocase ABCB1 (P08183 whole entry): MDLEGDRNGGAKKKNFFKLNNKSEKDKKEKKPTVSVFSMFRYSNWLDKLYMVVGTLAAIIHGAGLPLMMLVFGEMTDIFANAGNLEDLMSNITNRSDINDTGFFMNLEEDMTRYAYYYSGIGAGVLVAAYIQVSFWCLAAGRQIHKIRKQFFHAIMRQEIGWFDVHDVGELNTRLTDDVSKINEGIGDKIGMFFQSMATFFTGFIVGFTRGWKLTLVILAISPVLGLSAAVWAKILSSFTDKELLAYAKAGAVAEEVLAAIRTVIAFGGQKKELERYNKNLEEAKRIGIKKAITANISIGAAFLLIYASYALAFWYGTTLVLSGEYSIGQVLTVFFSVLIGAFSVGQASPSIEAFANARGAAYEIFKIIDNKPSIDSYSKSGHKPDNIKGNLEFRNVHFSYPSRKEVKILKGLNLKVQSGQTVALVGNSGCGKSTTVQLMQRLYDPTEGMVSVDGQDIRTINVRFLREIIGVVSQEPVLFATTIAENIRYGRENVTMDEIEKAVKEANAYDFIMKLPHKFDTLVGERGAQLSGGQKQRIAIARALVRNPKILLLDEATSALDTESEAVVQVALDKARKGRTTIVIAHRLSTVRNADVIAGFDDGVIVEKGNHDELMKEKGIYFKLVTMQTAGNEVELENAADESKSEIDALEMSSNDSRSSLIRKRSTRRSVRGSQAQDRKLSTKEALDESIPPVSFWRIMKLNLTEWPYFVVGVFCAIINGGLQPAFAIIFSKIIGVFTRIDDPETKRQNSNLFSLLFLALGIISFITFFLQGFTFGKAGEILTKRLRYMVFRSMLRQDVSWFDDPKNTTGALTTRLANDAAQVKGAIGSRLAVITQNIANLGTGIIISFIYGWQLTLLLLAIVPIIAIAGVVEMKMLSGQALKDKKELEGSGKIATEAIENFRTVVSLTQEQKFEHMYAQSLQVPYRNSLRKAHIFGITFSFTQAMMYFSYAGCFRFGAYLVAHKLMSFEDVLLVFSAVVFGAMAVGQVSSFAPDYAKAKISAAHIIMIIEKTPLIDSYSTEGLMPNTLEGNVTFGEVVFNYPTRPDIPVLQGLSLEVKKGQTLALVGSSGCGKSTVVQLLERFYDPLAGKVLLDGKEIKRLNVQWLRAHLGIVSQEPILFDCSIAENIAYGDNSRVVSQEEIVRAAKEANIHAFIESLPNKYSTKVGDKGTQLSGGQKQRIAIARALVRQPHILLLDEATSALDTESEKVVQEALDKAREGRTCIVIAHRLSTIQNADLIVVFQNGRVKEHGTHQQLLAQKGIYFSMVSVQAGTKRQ

Row | SMILES | EC50 [1] [µM] | IC50 [2] [µM] | Activity [3] [%] | Ratio EC50 [4] | IC50 [5] [µM]
1 | C=C1CC[C@H]2[C@@H](/C=C(\C)C(=O)[C@@]3(O)C[C@H](C)[C@H](O)[C@@H]3[C@H]1OC(=O)CCCCC)C2(C)C | 11.45 | 46.1 | 9.1 | 3 | 18.1
2 | C=C1CC[C@H]2[C@@H]([C@@H]3O[C@]4(C[C@H](C)[C@H](OC(=O)CCc5ccccc5)[C@@H]4[C@H]1OC(=O)CCc1ccccc1)C(=O)[C@H]3C)C2(C)C |  | > 100 | 6.9 | 1.2 | 46.8
3 | C=C1CC[C@H]2[C@@H](/C=C(\C)C(=O)[C@@]3(O)C[C@H](C)[C@H](OC(=O)Cc4ccccc4)[C@@H]3[C@H]1OC(=O)Cc1ccccc1)C2(C)C |  | 36.3 | 9.5 | 2.6 | 8.93
4 | C=C1CC[C@H]2[C@@H]([C@@H]3O[C@]4(C[C@H](C)[C@H](OC(=O)c5ccccc5)[C@@H]4[C@H]1OC(=O)c1ccccc1)C(=O)[C@@H]3C)C2(C)C |  | > 100 | 6.8 | 3.2 | 25.2
5 | C=C1CC[C@H]2[C@@H](/C=C(\C)C(=O)[C@@]3(O)C[C@H](C)[C@H](OC(=O)/C=C/c4ccccc4)[C@@H]3[C@H]1OC(=O)c1ccccc1)C2(C)C |  | 42.1 | 12.1 | 9.8 | 14.2
6 | C=C1CC[C@H]2[C@@H]([C@@H]3O[C@]4(C[C@H](C)[C@H](OC(=O)c5ccccc5)[C@@H]4[C@H]1OC(=O)c1ccccc1)C(=O)[C@H]3C)C2(C)C | 20.49 | > 100 | 4.3 | 1.7 | 34.9
7 | C=C1CC[C@H]2[C@@H]([C@@H]3O[C@]4(C[C@H](C)[C@H](OC(=O)CCC)[C@@H]4[C@H]1OC(=O)CCC)C(=O)[C@H]3C)C2(C)C |  | > 100 | 7.7 | 3 | 19.1
8 | C=C1CC[C@H]2[C@@H](/C=C(\C)C(=O)[C@@]3(O)C[C@H](C)[C@H](O)[C@@H]3[C@H]1O)C2(C)C |  | 59.6 | 7.3 | 3 | 34
9 | C=C1CC[C@H]2[C@@H](/C=C(\C)C(=O)[C@@]3(O)C[C@H](C)[C@H](O)[C@@H]3[C@H]1OC(=O)CCCC)C2(C)C |  | 57.9 | 0.1 | 0.8 | 13.1
10 | C=C1CC[C@H]2[C@@H](/C=C(\C)C(=O)[C@@]3(O)C[C@H](C)[C@H](O)[C@@H]3[C@H]1OC(=O)/C=C/c1ccccc1)C2(C)C |  | 58.8 | 9.1 | 2.7 | 8.24
11 | C=C1CC[C@H]2[C@@H]([C@@H]3O[C@]4(C[C@H](C)[C@H](OC(=O)Cc5ccccc5)[C@@H]4[C@H]1OC(=O)Cc1ccccc1)C(=O)[C@@H]3C)C2(C)C |  | 55 | 4 | 1.6 | 28.5
12 | C=C1CC[C@H]2[C@@H]([C@@H]3O[C@]4(C[C@H](C)[C@H](OC(=O)Cc5cccc6ccccc56)[C@@H]4[C@H]1OC(=O)Cc1cccc4ccccc14)C(=O)[C@H]3C)C2(C)C |  | > 100 | 10.4 | 1.4 | 84.9
13 | C=C1CC[C@H]2[C@@H]([C@@H]3O[C@]4(C[C@H](C)[C@H](OC(=O)CCc5ccccc5)[C@@H]4[C@H]1OC(=O)CCc1ccccc1)C(=O)[C@@H]3C)C2(C)C |  | 40.1 | 8.3 | 1.6 | 14.2
14 | C=C1CC[C@H]2[C@@H](/C=C(\C)C(=O)[C@@]3(O)C[C@H](C)[C@H](O)[C@@H]3[C@H]1OC(=O)c1ccccc1)C2(C)C |  | 55.3 | 7.5 | 1.5 | 11.6
15 | C=C1CC[C@H]2[C@@H](/C=C(\C)C(=O)[C@@]3(O)C[C@H](C)[C@H](OC(=O)CC)[C@@H]3[C@H]1OC(=O)CC)C2(C)C |  | 45 | 4.6 | 2.8 | 18.6
16 | C=C1CC[C@H]2[C@@H](/C=C(\C)C(=O)[C@@]3(O)C[C@H](C)[C@H](O)[C@@H]3[C@H]1OC(=O)c1cccnc1)C2(C)C |  | 19.3 | 10.3 | 2.3 | 17.3
17 | C=C1CC[C@H]2[C@@H](/C=C(\C)C(=O)[C@@]3(O)C[C@H](C)[C@H](O)[C@@H]3[C@H]1OC(C)=O)C2(C)C |  | 80.7 | 7.1 | 1.9 | 26.6

Row | SMILES | EC50 [1] [µM] | IC50 [2] [µM] | Activity [3] [%] | Ratio EC50 [4] | IC50 [5] [µM]
18 | C=C1CC[C@H]2[C@@H](/C=C(\C)C(=O)[C@@]3(O)C[C@H](C)[C@H](OC(=O)CC)[C@@H]3[C@H]1OC(=O)c1ccccc1)C2(C)C | 4.22 | 63.3 | 12.1 | 8.2 | 8.47
19 | C=C1CC[C@H]2[C@@H](/C=C(\C)C(=O)[C@@]3(O)C[C@H](C)[C@H](OC(=O)CCCCC)[C@@H]3[C@H]1OC(=O)CCCCC)C2(C)C | 18.51 | > 100 | 5.8 | 1.9 | 47.1
20 | C=C1CC[C@H]2[C@@H](/C=C(\C)C(=O)[C@@]3(O)C[C@H](C)[C@H](OC(=O)CC)[C@@H]3[C@H]1OC(=O)Cc1ccccc1)C2(C)C |  | 76 | 9.3 | 8.1 | 9.57
21 | C=C1CC[C@H]2[C@@H]([C@@H]3O[C@]4(C[C@H](C)[C@H](OC(=O)Cc5ccccc5)[C@@H]4[C@H]1OC(=O)Cc1ccccc1)C(=O)[C@H]3C)C2(C)C |  | > 100 | 11.6 | 2.1 | 28.5
22 | C=C1CC[C@H]2[C@@H]([C@@H]3O[C@]4(C[C@H](C)[C@H](OC(=O)CCCCC)[C@@H]4[C@H]1OC(=O)CCCCC)C(=O)[C@H]3C)C2(C)C |  | > 100 | 6.8 | 7 | 48.1
23 | C=C1CC[C@H]2[C@@H](/C=C(\C)C(=O)[C@@]3(O)C[C@H](C)[C@H](OC(C)=O)[C@@H]3[C@H]1OC(C)=O)C2(C)C |  | 41 | 4.7 | 4.1 | 21.6
24 | C=C1CCC(=C(C)C)[C@H]2C[C@@H](C)C(=O)[C@@]3(C[C@H](C)[C@H](OC(C)=O)[C@@H]3[C@H]1OC(C)=O)O2 |  | 65.2 | 2.4 | 1.9 | 45.8
25 | C=C1CC[C@H]2[C@@H](/C=C(\C)C(=O)[C@@]3(O)C[C@H](C)[C@H](OC(=O)CCC)[C@@H]3[C@H]1OC(=O)CCC)C2(C)C | 14.49 | 50.9 | 4 | 2.4 | 18.5
26 | C=C1CC[C@H]2[C@@H](/C=C(\C)C(=O)[C@@]3(O)C[C@H](C)[C@H](O)[C@@H]3[C@H]1OC(=O)Cc1ccccc1)C2(C)C |  | 42.9 | 9.6 | 7.4 | 14.8
27 | C=C1CC[C@H]2[C@@H](/C=C(\C)C(=O)[C@@]3(O)C[C@H](C)[C@H](O)[C@@H]3[C@H]1OC(=O)C(C)C)C2(C)C |  | 66.3 | 10.1 | 3.2 | 17
28 | C=C1CC[C@H]2[C@@H](/C=C(\C)C(=O)[C@@]3(O)C[C@H](C)[C@H](O)[C@@H]3[C@H]1OC(=O)CC)C2(C)C |  | 53.5 | 11.3 | 2.3 | 32.1
29 | C=C1CC[C@H]2[C@@H](/C=C(\C)C(=O)[C@@]3(O)C[C@H](C)[C@H](OC(=O)c4ccccc4)[C@@H]3[C@H]1OC(=O)Cc1cccc3ccccc13)C2(C)C |  | > 100 | 11.1 | 4 | 4.16
30 | C=C1CC[C@H]2[C@@H](/C=C(\C)C(=O)[C@@]3(O)C[C@H](C)[C@H](O)[C@@H]3[C@H]1OC(=O)CCc1ccccc1)C2(C)C |  | 23.4 | 11.6 | 3.5 | 11
31 | C=C1CC[C@H]2[C@@H](/C=C(\C)C(=O)[C@@]3(O)C[C@H](C)[C@H](OC(=O)CCc4ccccc4)[C@@H]3[C@H]1OC(=O)CCc1ccccc1)C2(C)C |  | > 100 | 6 | 1.3 | 28.7
32 | C=C1CC[C@H]2[C@@H](/C=C(\C)C(=O)[C@@]3(O)C[C@H](C)[C@H](OC(=O)Cc4cccc5ccccc45)[C@@H]3[C@H]1OC(=O)Cc1cccc3ccccc13)C2(C)C |  | > 100 | 10.1 | 1.4 | 13.4
33 | C=C1CC[C@H]2[C@@H](/C=C(\C)C(=O)[C@@]3(O)C[C@H](C)[C@H](O)[C@@H]3[C@H]1OC(=O)CC(C)C)C2(C)C |  | 60.8 | 4.7 | 4.1 | 14.8

— ChEMBL document CHEMBL3425486, “Lathyrol diterpenes as modulators of P-glycoprotein dependent multidrug resistance: structure-activity relationship studies on Euphorbia factor L3 derivatives” (J Med Chem, 2015)
